Results on 4 molecules are retold here after ChEMBL document CHEMBL4396879, “Conjugation of Short Peptides to Dibenzodiazepinone-Type Muscarinic Acetylcholine Receptor Ligands Determines M2R Selectivity” (J Med Chem, 2019).

For test [1], the target named is T1, Muscarinic acetylcholine receptor M2 and M5 (Homo sapiens) (UniProt P08172+P08912). As to the kind of experiment: Selectivity ratio of Ki for human muscarinic M5 receptor expressed in stable CHO-K1 cells to Ki for human muscarinic M2 receptor expressed in stable CHO-K1 cells. Format: cell-based.
Test [2] addresses T2, Muscarinic acetylcholine receptor M2 (Homo sapiens, UniProt P08172).
T2 sequence (P08172 whole entry): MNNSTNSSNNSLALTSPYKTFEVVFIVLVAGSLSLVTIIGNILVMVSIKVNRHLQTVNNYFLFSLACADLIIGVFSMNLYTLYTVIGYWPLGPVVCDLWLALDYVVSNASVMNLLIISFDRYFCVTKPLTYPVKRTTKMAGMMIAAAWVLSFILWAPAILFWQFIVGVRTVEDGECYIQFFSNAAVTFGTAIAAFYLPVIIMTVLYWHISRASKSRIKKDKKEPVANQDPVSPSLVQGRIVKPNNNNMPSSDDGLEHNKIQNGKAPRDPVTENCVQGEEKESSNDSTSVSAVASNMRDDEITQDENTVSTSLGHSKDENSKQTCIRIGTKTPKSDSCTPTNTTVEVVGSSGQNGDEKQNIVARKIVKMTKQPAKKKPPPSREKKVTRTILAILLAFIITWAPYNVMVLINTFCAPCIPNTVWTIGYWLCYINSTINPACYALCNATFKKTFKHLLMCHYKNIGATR
As to the kind of experiment: Displacement of [3H]-QNB from human muscarinic M2 receptor expressed in stable CHO-K1 cells incubated for 120 mins by radioligand competition binding assay. Format: cell-based. Background: In a radioligand displacement assay an active substance lowers the binding of a labelled ligand.

In test [3] the target is T3, Muscarinic acetylcholine receptors; M2 & M3 (Homo sapiens) (UniProt P20309+P08172). As to the kind of experiment: Selectivity ratio of Ki for human muscarinic M3 receptor expressed in stable CHO-K1 cells to Ki for human muscarinic M2 receptor expressed in stable CHO-K1 cells. Format: cell-based.
For test [4], the target named is T4, Muscarinic acetylcholine receptor M5 (Homo sapiens, UniProt P08912).
T4 sequence (P08912 whole entry): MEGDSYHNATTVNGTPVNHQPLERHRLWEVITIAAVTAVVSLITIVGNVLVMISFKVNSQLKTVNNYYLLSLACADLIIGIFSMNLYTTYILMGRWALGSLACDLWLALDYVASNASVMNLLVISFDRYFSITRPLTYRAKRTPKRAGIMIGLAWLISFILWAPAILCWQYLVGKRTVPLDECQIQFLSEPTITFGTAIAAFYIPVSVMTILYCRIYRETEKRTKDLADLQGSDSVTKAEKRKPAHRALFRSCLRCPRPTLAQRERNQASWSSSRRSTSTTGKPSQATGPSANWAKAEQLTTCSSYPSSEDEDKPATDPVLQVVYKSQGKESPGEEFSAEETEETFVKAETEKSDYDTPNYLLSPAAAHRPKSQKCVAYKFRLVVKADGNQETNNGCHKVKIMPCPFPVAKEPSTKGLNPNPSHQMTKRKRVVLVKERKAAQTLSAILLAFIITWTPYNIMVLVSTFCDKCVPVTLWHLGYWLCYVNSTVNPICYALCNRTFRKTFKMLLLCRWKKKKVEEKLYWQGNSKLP
As to the kind of experiment: Displacement of [3H]-NMS from human muscarinic M5 receptor expressed in CHO-K1 cells by scintillation counting method. Format: cell-based. An outline of the steps:
(§1)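 [3H]NMS competition binding on intact CHO-hMxR cells in L15 medium with 1% BSA, 3 h at 22 ± 1 °C with gentle shaking. [3H]NMS was 0.2 nM (M1, M2, M3), 0.1 nM (M4) or 0.3 nM (M5). […] Cells were lysed in urea/acetic acid/Triton and counted by liquid scintillation. Ki from Cheng-Prusoff. Triplicates, ≥3 experiments.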

For test [5], the target named is T5, Muscarinic acetylcholine receptor M1 (Homo sapiens, UniProt P11229).
T5 sequence (P11229 whole entry): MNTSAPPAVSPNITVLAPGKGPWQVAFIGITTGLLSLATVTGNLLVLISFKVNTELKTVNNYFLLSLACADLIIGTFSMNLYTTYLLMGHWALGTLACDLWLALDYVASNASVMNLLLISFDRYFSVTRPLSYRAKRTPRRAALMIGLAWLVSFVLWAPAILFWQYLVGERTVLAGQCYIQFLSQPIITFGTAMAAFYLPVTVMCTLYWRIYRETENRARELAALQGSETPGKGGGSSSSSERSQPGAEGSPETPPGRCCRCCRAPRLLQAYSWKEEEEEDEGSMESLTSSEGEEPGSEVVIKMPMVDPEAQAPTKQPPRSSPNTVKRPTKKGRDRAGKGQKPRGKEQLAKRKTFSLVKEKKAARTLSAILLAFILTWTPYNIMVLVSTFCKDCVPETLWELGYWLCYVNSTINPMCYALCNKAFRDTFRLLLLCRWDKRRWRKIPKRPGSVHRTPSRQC
Put plainly: Displacement of [3H]-NMS from human muscarinic M1 receptor expressed in CHO-K1 cells by scintillation counting method. The class given is cell-based. An outline of the steps:
as §1

Test [6] concerns the target T6, Muscarinic acetylcholine receptor M4 (Homo sapiens, UniProt P08173).
T6 sequence (P08173 whole entry): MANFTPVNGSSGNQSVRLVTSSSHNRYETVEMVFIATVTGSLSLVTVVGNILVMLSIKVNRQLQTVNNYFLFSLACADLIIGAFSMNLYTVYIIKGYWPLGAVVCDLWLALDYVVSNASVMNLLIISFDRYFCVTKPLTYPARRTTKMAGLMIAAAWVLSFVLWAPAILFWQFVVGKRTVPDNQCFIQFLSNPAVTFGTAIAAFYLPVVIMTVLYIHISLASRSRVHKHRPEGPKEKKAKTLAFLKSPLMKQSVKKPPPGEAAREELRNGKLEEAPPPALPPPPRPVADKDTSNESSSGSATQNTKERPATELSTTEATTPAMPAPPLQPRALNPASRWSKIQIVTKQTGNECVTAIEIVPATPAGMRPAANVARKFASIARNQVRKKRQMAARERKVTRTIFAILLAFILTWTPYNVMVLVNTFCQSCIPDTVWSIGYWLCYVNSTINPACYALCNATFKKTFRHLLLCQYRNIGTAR
Put plainly: Displacement of [3H]-NMS from human muscarinic M4 receptor expressed in CHO-K1 cells by scintillation counting method. The class given is cell-based. An outline of the steps: as §1

The target in test [7] is T7, Muscarinic acetylcholine receptor M3 (Homo sapiens, UniProt P20309). Put plainly: Displacement of [3H]-NMS from human muscarinic M3 receptor expressed in CHO-K1 cells by scintillation counting method. The class given is cell-based. Summed up:
as §1

Test [8] deals with T2, Muscarinic acetylcholine receptor M2. Put plainly: Displacement of [3H]-NMS from human muscarinic M2 receptor expressed in CHO-K1 cells by scintillation counting method. Format: cell-based. Summed up:
as §1

Test [9] has as its target T5, Muscarinic acetylcholine receptor M1. Put plainly: Displacement of [3H]-NMS from muscarinic M1 receptor (unknown origin) expressed in mouse A9L cells after 60 mins by scintillation counting method. Format: cell-based.
Test [10] in a line: Selectivity ratio of Ki for muscarinic M4 receptor in mouse/rat NG108-15 cells to Ki for rat heart muscarinic M2 receptor. The class given is cell-based.
Test [11] can be described thus: Selectivity ratio of Ki for muscarinic M3 receptor (unknown origin) expressed in mouse A9L cell membranes to Ki for rat heart muscarinic M2 receptor. Format: cell-based.
In test [12] the target is T7, Muscarinic acetylcholine receptor M3. As to the kind of experiment: Displacement of [3H]-NMS from muscarinic M3 receptor (unknown origin) expressed in mouse A9L cell membranes after 60 mins by scintillation counting method.
For test [13], the target named is T8, Muscarinic acetylcholine receptor M2 (Rattus norvegicus, UniProt P10980).
T8 sequence (P10980 whole entry): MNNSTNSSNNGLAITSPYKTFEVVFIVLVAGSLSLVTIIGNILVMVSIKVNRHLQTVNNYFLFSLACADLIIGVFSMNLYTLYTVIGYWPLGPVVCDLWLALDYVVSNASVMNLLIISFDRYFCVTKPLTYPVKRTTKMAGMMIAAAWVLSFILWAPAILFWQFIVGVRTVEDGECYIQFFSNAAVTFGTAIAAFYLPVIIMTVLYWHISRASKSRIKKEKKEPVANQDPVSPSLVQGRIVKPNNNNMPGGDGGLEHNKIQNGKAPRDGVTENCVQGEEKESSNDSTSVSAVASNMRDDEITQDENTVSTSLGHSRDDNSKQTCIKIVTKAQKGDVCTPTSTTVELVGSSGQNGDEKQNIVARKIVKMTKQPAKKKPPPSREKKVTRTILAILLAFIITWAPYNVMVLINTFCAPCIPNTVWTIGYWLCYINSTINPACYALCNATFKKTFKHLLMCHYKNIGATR
Put plainly: Displacement of [3H]-NMS from rat heart muscarinic M2 receptor after 60 mins by scintillation counting method.

Test [14] in a line: Selectivity ratio of Ki for muscarinic M1 receptor (unknown origin) expressed in mouse A9L cell membranes to Ki for rat heart muscarinic M2 receptor. The class given is cell-based.
Test [15] in a line: Displacement of [3H]-NMS from muscarinic M4 receptor in mouse/rat NG108-15 cells after 60 mins by scintillation counting method. The class given is cell-based.
Test [16] addresses Muscarinic acetylcholine receptors; M1 & M2 (Homo sapiens) (UniProt P11229+P08172). As to the kind of experiment: Selectivity ratio of Ki for muscarinic M1 receptor (unknown origin) expressed in CHO cells to Ki for muscarinic M2 receptor (unknown origin) expressed in CHO cells. The class given is cell-based. Summed up:
(§2)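 Ratio of mean Ki values. Each Ki came from an individual [3H]NMS competition experiment at the given CHO-hMxR subtype, converting IC50 to Ki by Cheng-Prusoff before averaging.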

In test [17] the target is T6, Muscarinic acetylcholine receptor M4. Put plainly: Binding affinity to muscarinic M4 receptor (unknown origin) expressed in CHO cells. The class given is cell-based. An outline of the steps:
as §1

Test [18] addresses T5, Muscarinic acetylcholine receptor M1. Put plainly: Binding affinity to muscarinic M1 receptor (unknown origin) expressed in CHO cells. Format: cell-based. An outline of the steps:
as §1

Test [19] addresses T3, Muscarinic acetylcholine receptors; M2 & M3 (Homo sapiens). As to the kind of experiment: Selectivity ratio of Ki for muscarinic M3 receptor (unknown origin) expressed in CHO cells to Ki for muscarinic M2 receptor (unknown origin) expressed in CHO cells. Format: cell-based. An outline of the steps:
as §2

For test [20], the target named is T4, Muscarinic acetylcholine receptor M5. As to the kind of experiment: Binding affinity to muscarinic M5 receptor (unknown origin) expressed in CHO cells. The class given is cell-based. Summed up:
as §1

The target of test [21] is T1, Muscarinic acetylcholine receptor M2 and M5 (Homo sapiens). As to the kind of experiment: Selectivity ratio of ki for muscarinic M5 receptor (unknown origin) expressed in CHO cells to muscarinic M2 receptor (unknown origin) expressed in CHO cells. Format: cell-based. Summed up: as §2
Test [22] deals with T2, Muscarinic acetylcholine receptor M2. As to the kind of experiment: Binding affinity to muscarinic M2 receptor (unknown origin) expressed in CHO cells. Format: cell-based. An outline of the steps:
as §1

Test [23] deals with Muscarinic acetylcholine receptor M2 and M4 (Homo sapiens) (UniProt P08173+P08172). As to the kind of experiment: Selectivity ratio of ki for muscarinic M4 receptor (unknown origin) expressed in CHO cells to muscarinic M2 receptor (unknown origin) expressed in CHO cells. Format: cell-based. An outline of the steps: as §2
Test [24] addresses T7, Muscarinic acetylcholine receptor M3. Put plainly: Binding affinity to muscarinic M3 receptor (unknown origin) expressed in CHO cells. Format: cell-based. An outline of the steps:
as §1

T3 sequence (P20309 whole entry, looked up, one chain of several): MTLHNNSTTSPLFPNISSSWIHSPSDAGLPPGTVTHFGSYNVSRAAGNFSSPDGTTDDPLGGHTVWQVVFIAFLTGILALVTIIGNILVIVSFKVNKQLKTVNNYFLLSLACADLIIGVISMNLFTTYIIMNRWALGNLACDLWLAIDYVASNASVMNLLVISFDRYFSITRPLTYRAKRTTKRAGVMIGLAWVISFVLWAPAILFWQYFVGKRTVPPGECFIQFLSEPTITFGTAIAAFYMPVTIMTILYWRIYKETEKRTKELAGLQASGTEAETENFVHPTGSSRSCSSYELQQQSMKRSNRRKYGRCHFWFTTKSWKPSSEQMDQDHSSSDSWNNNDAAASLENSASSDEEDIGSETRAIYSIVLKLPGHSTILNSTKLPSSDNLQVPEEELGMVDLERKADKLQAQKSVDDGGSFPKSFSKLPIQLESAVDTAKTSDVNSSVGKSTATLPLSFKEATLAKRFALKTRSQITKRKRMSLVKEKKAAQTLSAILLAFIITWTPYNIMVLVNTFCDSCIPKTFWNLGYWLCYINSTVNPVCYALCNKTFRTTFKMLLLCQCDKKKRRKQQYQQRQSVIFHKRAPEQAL
T7 sequence (P20309 whole entry): as the sequence (P20309 whole entry, looked up, one chain of several) above

As a reminder, the Ki is a measure of affinity in units of concentration, obtained from inhibition or displacement. With `Cc1ccccc1C(=O)N1CCC(N2CCC(Cc3ccc(S(=O)(=O)c4cccc(Cl)c4)cc3)CC2)CC1`, the values for the Ratio Ki in test [1] and in test [3] were 48 and 172, respectively. In test [2], this molecule gave a Ki of 0.00269 µM.
As for `CCCC(C)(C)C(=O)N(CC)CCCC1CCN(CC(=O)N2c3ccc(Cl)cc3C(=O)Nc3cccnc32)CC1`, the Ki in test [4] was 1.45 µM; in [5] it was 1.07 µM; in test [6], 0.174 µM; in [7] it was 0.776 µM; in test [8] it was 0.0302 µM. The Ratio Ki came out at 48 in test [1] and 26 in test [3].
Usually pKi stands for −log10 of the Ki, conventionally taken in molar units. Low values mean a large Ki, high ones a small Ki. Turning to `CCN(CC)CCCCC1CCN(CC(=O)N2c3ccccc3NC(=O)c3ccccc32)CC1`, the Ki in [9] was 0.00398 µM; in test [12], 0.01 µM; in test [13] it was 0.000316 µM. Further, the Ratio Ki was 7 in test [10], 37 in test [11] and 13 in test [14]. Besides, the pKi in test [15] came out at 8.7.
Regarding `CCCC(C)(C)C(=O)N(CC)CCCC1CCN(CC(=O)N2c3ccccc3NC(=O)c3ccccc32)CC1`, the Ratio Ki came out at 40 in test [16], 50 in test [19], 40 in [21] and 6.3 in [23]. Further, the Ki was 0.0501 µM in [17]; 0.316 µM in [18]; 0.316 µM in test [20]; 0.00794 µM in test [22]; 0.398 µM in test [24].
